Data taken from ChEMBL document CHEMBL1212820, “Novel hinge binder improves activity and pharmacokinetic properties of BRAF inhibitors” (J Med Chem, 2010).

Columns and labels:
[1] = Oral bioavailability in BALB/cAnNCrl mouse at 10 mg/kg; conditions: in vivo
[2] = Cmax in BALB/cAnNCrl mouse at 10 mg/kg, po; conditions: in vivo
[3] = Half life in BALB/cAnNCrl mouse at 10 mg/kg, po; conditions: in vivo
[4] = biological target: T1, Serine/threonine-protein kinase B-raf (Homo sapiens, UniProt P15056, V600E); assay: Inhibition of B-Raf V600E mutant
Procedure, shortened: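 Enzymatic IC50 determined in vitro against purified V600E BRAF.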

[5] = Tmax in BALB/cAnNCrl mouse at 10 mg/kg, po; conditions: in vivo
[6] = Ratio of Cmax in BALB/cAnNCrl mouse to GI50 for human WM266.4 cells
[7] = Growth inhibition of human WM266.4 cells expressing BRAF V600E mutant after 5 days by SRB assay; assay type: functional; conditions: WM 266-4, 120 h
Procedure, shortened: (§1)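 Antiproliferative SRB assay in WM266.4 (BRAF mutant), WM1361 (NRAS mutant) and D24 (BRAF/NRAS wild-type) melanoma cells, with GI50 derived from the assay.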

[8] = biological target: T1, Serine/threonine-protein kinase B-raf; assay: Inhibition of BRAF V600E mutant-mediated ERK phosphorylation in human WM266.4 cells; assay type: cell-based
Procedure, shortened: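 Cellular IC50 for inhibition of phosphoERK formation.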

[9] = Growth inhibition of human WM1361 cells expressing NRAS mutant after 5 days by SRB assay; assay type: functional; conditions: WM1361, 120 h
Procedure, shortened: as §1

[10] = Growth inhibition of D24 after 5 days by SRB assay; assay type: functional
Procedure, shortened: as §1

[11] = Selectivity index, ratio of GI50 for human WM1361 cells to GI50 for human WM266.4 cells; assay type: functional
Procedure, shortened: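 GI50 values from the SRB proliferation assay, expressed relative to the GI50 in WM266.4 (BRAF mutant) cells.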

[12] = Selectivity index, ratio of GI50 for human WM1361 cells to GI50 for human WM266.4

T1 sequence (P15056 2-766 V600E limits assumed): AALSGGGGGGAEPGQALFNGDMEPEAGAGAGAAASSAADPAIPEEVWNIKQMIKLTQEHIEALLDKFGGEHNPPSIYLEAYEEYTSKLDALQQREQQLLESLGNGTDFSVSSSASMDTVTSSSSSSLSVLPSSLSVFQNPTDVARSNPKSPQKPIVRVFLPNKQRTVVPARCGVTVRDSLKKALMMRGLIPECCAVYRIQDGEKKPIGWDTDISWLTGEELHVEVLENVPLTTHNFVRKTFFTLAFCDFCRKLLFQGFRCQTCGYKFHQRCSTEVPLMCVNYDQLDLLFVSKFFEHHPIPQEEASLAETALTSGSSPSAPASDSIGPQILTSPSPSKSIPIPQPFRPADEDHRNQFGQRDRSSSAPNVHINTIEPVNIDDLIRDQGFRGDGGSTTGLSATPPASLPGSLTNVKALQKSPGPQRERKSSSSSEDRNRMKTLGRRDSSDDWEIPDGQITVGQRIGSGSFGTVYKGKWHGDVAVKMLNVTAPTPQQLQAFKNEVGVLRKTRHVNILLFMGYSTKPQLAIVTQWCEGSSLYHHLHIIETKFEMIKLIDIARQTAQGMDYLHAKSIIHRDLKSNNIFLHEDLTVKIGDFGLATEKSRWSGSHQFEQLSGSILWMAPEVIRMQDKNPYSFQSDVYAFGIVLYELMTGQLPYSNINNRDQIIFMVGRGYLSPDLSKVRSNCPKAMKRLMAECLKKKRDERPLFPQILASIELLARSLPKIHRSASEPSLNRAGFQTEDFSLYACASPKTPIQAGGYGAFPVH

SMILES | bioavailability [1] | Cmax [2] | half-life [3] | IC50 [4] | Tmax [5] | Ratio [6] | GI50 [7] | IC50 [8] | GI50 [9] | GI50 [10] | RatioGI50 [11] | RatioGI50 [12]
CC(C)(C)c1cc(NC(=O)Nc2ccc(Oc3ccnc4[nH]c(=O)cnc34)c3ccccc23)n(-c2ccccc2)n1 | 7% | 14.2 µM | 1.7 h | 77 nM | 0.25 h | 130 | 105 nM | 8 nM |  |  |  | 
Cc1ccc(-n2nc(C(C)(C)C)cc2NC(=O)Nc2ccc(Oc3ccnc4[nH]c(=O)cnc34)cc2F)cc1 | 24% | 33.6 µM | 5.9 h |  | 3 h | 2240 | 15 nM | 24 nM |  |  |  | 
Cc1ccc(-n2nc(C(C)(C)C)cc2NC(=O)Nc2ccc(Oc3ccnc4[nH]c(=O)c(=O)[nH]c34)cc2F)cc1 | 1% | 5.54 µM | 5.4 h | 90 nM | 3 h | 70 | 79 nM | 75 nM |  |  |  | 
Cc1nc2c(Oc3ccc(NC(=O)Nc4cc(C(F)(F)F)ccc4F)c4ccccc34)ccnc2[nH]c1=O | 4% | 0.316 µM |  | 4 nM | 3 h |  | 36 nM | 62 nM |  |  |  | 
CC(C)(C)c1cc(NC(=O)Nc2cccc(Oc3ccnc4[nH]c(=O)cnc34)c2)n(-c2ccccc2)n1 | 6% | 29.5 µM | 1.4 h | 58 nM | 0.5 h | 170 | 170 nM | 280 nM |  |  |  | 
Cc1ccc(-n2nc(C(C)(C)C)cc2NC(=O)Nc2cccc(Oc3ccnc4[nH]c(=O)cnc34)c2)cc1 | 27% | 27 µM | 4 h | 87 nM | 0.5 h | 142 | 190 nM | 274 nM | 12000 nM | 26000 nM | 60 | 130
CSc1cc(Oc2ccnc3[nH]c(=O)cnc23)ccc1NC(=O)Nc1cc(C(C)(C)C)nn1-c1ccc(C)cc1 | 71% | 101 µM | 7.9 h | 19 nM | 3 h | 101200 | 1 nM | 5 nM |  |  |  | 
Cc1ccc(-n2nc(C(C)(C)C)cc2NC(=O)Nc2ccc(Oc3ccnc4[nH]c(S)nc34)cc2F)cc1 | 13% | 11.7 µM | 3.3 h | 310 nM | 3 h | 76 | 154 nM | 55 nM |  |  |  | 
Cc1ccc(-n2nc(C(C)(C)C)cc2NC(=O)Nc2ccc(Oc3ccnc4[nH]c(=O)cnc34)cc2)cc1 | 17% | 31.9 µM | 6.3 h |  | 0.5 h | 510 | 62 nM | 96 nM |  |  |  | 
O=C(Nc1ccc(Oc2ccnc3[nH]c(=O)cnc23)cc1F)Nc1cc(C(F)(F)F)ccc1F |  |  |  | 4 nM |  |  | 1300 nM | 780 nM |  |  |  | 
CSc1cc(Oc2ccnc3ncc(=O)[nH]c23)ccc1NC(=O)Nc1cc(C(C)(C)C)nn1-c1ccccc1 |  |  |  | 450 nM |  |  | 27 nM | 101 nM |  |  |  | 
Nc1nc2nccc(Oc3ccc(NC(=O)Nc4cc(C(F)(F)F)ccc4F)c4ccccc34)c2[nH]c1=O |  |  |  | 43 nM |  |  | 204 nM | 229 nM |  |  |  | 
O=C(Nc1cccc(Oc2ccnc3ncc(=O)[nH]c23)c1)Nc1cc(C(F)(F)F)ccc1F |  |  |  | 105 nM |  |  | 6100 nM | > 100000 nM |  |  |  | 
O=C(Nc1ccc(Oc2ccnc3ncc(=O)[nH]c23)cc1F)Nc1cc(C(F)(F)F)ccc1F |  |  |  | 76 nM |  |  | 1800 nM | 69000 nM |  |  |  | 
Cc1nc2c(Oc3ccc(NC(=O)Nc4cc(C(F)(F)F)ccc4F)c(F)c3)ccnc2[nH]c1=O |  |  |  | 3 nM |  |  | 850 nM | 590 nM |  |  |  | 
Cc1ccc(-n2nc(C(C)(C)C)cc2NC(=O)Nc2cccc(Oc3ccnc4ncc(=O)[nH]c34)c2)cc1 |  |  |  | 580 nM |  |  | 345 nM | 780 nM |  |  |  | 
Cc1ccc(-n2nc(C(C)(C)C)cc2NC(=O)Nc2ccc(Oc3ccnc4[nH]c(=O)c(N)nc34)c3ccccc23)cc1 |  |  |  | 150 nM |  |  | 77 nM | 7 nM |  |  |  | 
